Where only a bound is given, the exact number is not on record here.

Data set [1] can be described thus: Iron clearing efficiency in bile-duct-cannulated rodents following a subcutaneous dosage of 300 umol/kg. The class given is functional. The method, boiled down: (§1)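 Bile-duct-cannulated rats given a subcutaneous dose of 300 µmol/kg, equivalent in iron-binding capacity to 450 µmol/kg of the 3:1 ligands. Chelator-induced iron excretion measured in both bile and urine. Bile collected as multiple samples to follow excretion kinetics.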

The test system of data set [2] is L1210. Put plainly: Inhibitory concentration against growth of murine L1210 cells at 96 hours. In kind it is functional, cell-based. To be noted: Mus musculus, L1210, 96 h. The method, boiled down:
(§2)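 Proliferation of murine leukemia L1210 cells measured after 48 h or 96 h exposure. IC50 reported as the mean of at least two experiments. Variation from the mean was typically 10–25% for the 96-h values.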

For data set [3], the system named is L1210. Put plainly: Ratio of intracellular concentration to that of treatment concentration in L1210 cells. In kind it is functional, Mus musculus.
Data set [4] in a line: Iron clearing efficiency in urine of rodents following a subcutaneous dosage of 300 umol/kg. In kind it is functional. The essentials:
as §1

The test system of data set [5] is L1210. Put plainly: Inhibitory concentration against growth of murine L1210 cells at 48 hours. The class given is functional, cell-based. As to conditions: Mus musculus, L1210, 48 h. The essentials:
as §2

For data set [6], the system named is L1210. Put plainly: Ability to compete with [3H]SPD for the polyamine transport apparatus in L1210 cells. In kind it is functional, cell-based, Mus musculus.
The test system of data set [7] is L1210. Put plainly: Intracellular concentration was determined in murine L1210 cells after treatment with 100 uM compound for 48 h. In kind it is functional, cell-based. To be noted: Mus musculus. The essentials:
(§3)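 Murine leukemia L1210 cells exposed to the compound, 48 h unless another time is indicated. Intracellular level measured as pmol/10^6 cells. Converted to concentration using about 1 µL volume per 10^6 untreated cells.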

Data set [8] is described as follows: Iron clearing efficiency in bile of rodents following a subcutaneous dosage of 300 umol/kg. The class given is functional. The essentials: as §1
Data set [9] has as its system L1210. Put plainly: Intracellular concentration was determined in murine L1210 cells after treatment with 30 uM compound for 48 h. The class given is functional, cell-based. As to conditions: Mus musculus. The essentials: as §3
For data set [10], the system named is L1210. Put plainly: Intracellular concentration was determined in murine L1210 cells after treatment with 100 uM compound for 4 hrs. The class given is functional, cell-based. To be noted: Mus musculus. The method, boiled down: as §3
Data set [11] deals with L1210. Put plainly: Intracellular concentration was determined in murine L1210 cells after treatment with 100 uM compound for 48 hrs. The class given is functional, cell-based. To be noted: Mus musculus. The essentials:
as §3

The nature of data set [12]: Iron clearing efficiency in bile-duct-cannulated rodents following a subcutaneous dosage of 450 umol/kg. The class given is ADME. As to conditions: rodentia, in vivo, sc. The method, boiled down:
(§4)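 Bile-duct-cannulated rat model. Drug given sc at 450 µmol/kg, set for equivalent iron-binding capacity. Chelator-promoted iron excretion measured in both bile and urine. Multiple bile samples collected, so the kinetics of iron excretion could be followed.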

The nature of data set [13]: Iron clearing efficiency in bile-duct-cannulated rodents following a subcutaneous dosage of 450 umol/kg (iron excretion delayed until ~18 hours after administration). The class given is functional.
Data set [14] in a line: Iron clearing efficiency in urine of rodents following a subcutaneous dosage of 450 umol/kg. In kind it is ADME. As to conditions: rodentia, in vivo, sc. The essentials:
as §4

Data set [15] concerns L1210. Put plainly: Intracellular concentration was determined in murine L1210 cells after treatment with 0.2 uM compound for 48 h. To be noted: Mus musculus. In kind it is functional, cell-based. The method, boiled down:
as §3

The nature of data set [16]: Iron clearing efficiency in bile of rodents following a subcutaneous dosage of 450 umol/kg. As to conditions: rodentia, in vivo, sc. In kind it is ADME. The essentials: as §4
Data set [17] concerns L1210. Put plainly: Intracellular concentration was determined in murine L1210 cells after treatment with 50 uM compound for 48 h. To be noted: Mus musculus. In kind it is functional, cell-based. The essentials:
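Murine leukemia L1210 cells exposed to compound for 48 h unless otherwise indicated. Intracellular concentration expressed as pmol/10^6 cells; 10^6 untreated cells taken as about 1 µL volume. Mean of at least two or three experiments, variation typically less than 10%.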

On to `C[C@]1(C(=O)O)CSC(c2ccc(O)cc2O)=N1` [DEFERITRIN], for which the Efficiency is 1.1% in [1], 7% in data set [4] and 93% in data set [8]. Further, the half-inhibitory concentration (IC50) (commonly the concentration needed to halve the response being measured) in data set [2] was 20 µM; in data set [5], 19 µM. The Ratio in data set [3] was less than 0.5. In addition, in data set [6], the Ki (as a rule, a dissociation constant, usually derived from enzyme kinetics or from competition with a known ligand) was greater than 500 µM. The same compound displayed a Concentration (pmol/10E6 cells) in [7] of less than 50.

`CCNCCCNCCCCNCCCNCC` [BIS(ETHYL)SPERMINE] registered a Concentration (pmol/10E6 cells) in data set [9] of 400. The Ratio in data set [3] is recorded as 13.3.

`C[C@]1(C(=O)O)CSC(c2ccc(OCCCCNCCCNCCCN)cc2O)=N1`: the Efficiency in data set [1] was determined as 9.2%; in data set [4] it was 1%; in [8] it was 99%. The IC50 in data set [2] and in data set [5] was 40 µM in each case. Also, the Ratio in data set [3] was 0.7. This compound also yielded a Concentration (pmol/10E6 cells) in data set [10] of 71. The compound also yielded an inhibitory constant (Ki) in data set [6] of 73 µM.

For the compound `COC(=O)c1ccc(C(=O)NCCCNCCCCNCCCN)cc1`, the IC50 in data set [2] and in data set [5] was greater than 100 µM throughout. The Ratio in [3] is listed as 4.3. The Concentration (pmol/10E6 cells) in data set [11] stood at 430. Besides, affinity in [6] was put at a Ki of 3.1 µM.

As to `Cc1c(O)c(=O)ccn1CCCNCCCCNCCCN`, the Efficiency in data set [12] is 1.8%; in [13], less than 0.5%; in data set [14], 47%; in [16], 53%. Also, the Ratio in data set [3] is recorded as 1950. For the same compound, the concentration for half-maximal inhibition (IC50) in data set [5] worked out at 0.2 µM. In data set [15], this compound showed a Concentration (pmol/10E6 cells) of 390. This compound came in with a Ki in data set [6] of 3.7 µM.

Turning to `NCCCNCCCCNCCCNC(=O)c1ccc(C(=O)O)cc1`, the half-maximal inhibitory concentration (IC50) in data set [2] and in data set [5] was greater than 100 µM throughout. In [3], the Ratio was less than 0.7. The affinity in data set [6] corresponds to a Ki of 27 µM. In [7], this compound had a Concentration (pmol/10E6 cells) of less than 70.

Take `Cc1c(O)c(=O)ccn1C` [DEFERIPRONE]: the values for the Efficiency in data set [12], in data set [14] and in [16] were 2.2%, 26% and 74%, respectively. In data set [17], this compound returned a Concentration (pmol/10E6 cells) of 1. Also, the IC50 came out at 55 µM in data set [2] and 46 µM in data set [5]. In addition, the Ratio in data set [3] came to 0.02. Moreover, in data set [6], the Ki is greater than 500 µM.

As for `CCOC(=O)[C@@]1(C)CSC(c2ccc(OCCCCNCCCNCCCN)cc2O)=N1`, the Efficiency was 13.6% in [1], 3% in data set [4] and 97% in data set [8]. The IC50 in [2] and in [5] was 1.5 µM each time. Moreover, the figures for the Concentration (pmol/10E6 cells) in [10] and in [11] were 2980 and 947, respectively. The compound also came in with an inhibitory constant (Ki) in data set [6] of 5.7 µM.

With `FC(F)(F)CNCCCNCCCCNCCCNCC(F)(F)F`, the IC50 in data set [2] is greater than 100 µM. Also, the Ratio in [3] is listed as less than 0.2. In addition, in [7], the Concentration (pmol/10E6 cells) is less than 20.

For the origin of these results see ChEMBL document CHEMBL1144451, “Polyamine-vectored iron chelators: the role of charge” (J Med Chem, 2005).
